Source: ChEMBL document CHEMBL1133270, “Cinnamaldehydes inhibit cyclin dependent kinase 4/cyclin D1” (Bioorg Med Chem Lett, 2000)

How the values were obtained:
Assay type in all cases: protein-complex assay
[1] = target: Cyclin-dependent kinase 4/cyclin D1 (Homo sapiens) (UniProt P11802+P24385); experiment: Inhibitory activity against Cyclin D1-cyclin-dependent kinase 4; design: concentration or dose not given beside the values; details: concentration not given here
Outline: (§1)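 GST-cyclin D1-CDK4 from baculovirus-infected Sf21 cells, purified by glutathione chromatography, used at 200 nM. The substrate was a GST-RB fusion (RB residues 792–928), with ATP plus [γ-³³P]ATP. Compounds were added and the reaction ran 30 min at 30 °C, then was stopped with ice-cold 30% TCA. Products were captured on PVDF filter plates and ³³P-RB counted by scintillation. Inhibition is expressed relative to an inhibitor-free control.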

[2] = target: T1, Cyclin-dependent kinase 4/cyclin D1 (Homo sapiens, UniProt P11802); experiment: Inhibition of Cyclin D1-cyclin-dependent kinase 4; outline: as §1
[3] = target: Cyclin-dependent kinase 1/cyclin B (Homo sapiens, UniProt P06493); experiment: Inhibition of Cyclin B-cyclin-dependent kinase 1
Outline: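 Cyclin B-CDK1 purified from starfish oocytes; histone H1 as substrate; kinase reaction run for 10 min at 30 °C. Read-out is histone H1 phosphorylation, expressed as a percentage of the control reaction run without inhibitor.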

[4] = target: T1, Cyclin-dependent kinase 4/cyclin D1; experiment: Inhibition of Cyclin D1-Cyclin dependent kinase 4; outline: as §1

T1 sequence (P11802 whole entry): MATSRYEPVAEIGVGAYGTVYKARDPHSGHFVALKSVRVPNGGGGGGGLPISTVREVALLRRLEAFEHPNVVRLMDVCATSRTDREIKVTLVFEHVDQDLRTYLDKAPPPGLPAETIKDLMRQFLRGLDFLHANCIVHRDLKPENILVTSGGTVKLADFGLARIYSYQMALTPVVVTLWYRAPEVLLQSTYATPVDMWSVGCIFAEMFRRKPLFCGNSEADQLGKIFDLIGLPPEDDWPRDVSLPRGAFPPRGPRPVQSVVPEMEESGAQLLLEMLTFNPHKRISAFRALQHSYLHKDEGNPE
T1 sequence (P24385 whole entry, further chain): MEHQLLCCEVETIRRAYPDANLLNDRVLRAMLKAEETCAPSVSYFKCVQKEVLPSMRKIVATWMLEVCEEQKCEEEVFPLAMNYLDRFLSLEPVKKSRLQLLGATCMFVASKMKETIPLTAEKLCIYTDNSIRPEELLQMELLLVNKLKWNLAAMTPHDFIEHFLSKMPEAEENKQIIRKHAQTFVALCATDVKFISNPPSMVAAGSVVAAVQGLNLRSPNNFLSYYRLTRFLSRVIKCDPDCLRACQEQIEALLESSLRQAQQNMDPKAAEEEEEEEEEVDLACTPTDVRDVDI

inhibition [1] [%] | SMILES | other results
38 | O=C/C=C/c1ccccc1OCc1cccc2ccccc12 | 
71 | O=C/C=C/c1ccccc1OCc1ccc(Br)cc1 | 
25 | O=C/C=C/c1ccccc1OC(=O)c1ccc(F)cc1 | 
68 | Cc1ccc(COc2ccccc2/C=C/C=O)cc1 | 
45 | N#Cc1ccccc1COc1cccc(/C=C/C=O)c1 | 
30 | O=C/C=C/c1ccccc1[N+](=O)[O-] | 
52 | O=C/C=C/c1ccccc1OC(=O)c1ccccc1 | 
< 10 | O=C(O)/C=C/c1ccccc1O | 
43 | COc1ccccc1COc1ccccc1/C=C/C=O | 
65 | COc1ccccc1COc1cccc(/C=C/C=O)c1 | 
82 | COc1ccc(COc2cccc(/C=C/C=O)c2)cc1 | 

Continued, compound first:

SMILES | inhibition [1] [%] | other results
COc1ccc(COc2ccccc2/C=C/C=O)cc1 | 59 | 
N#Cc1ccccc1COc1ccccc1/C=C/C=O | 22 | 
O=C/C=C/c1cccc(OCc2cccc3ccccc23)c1 | 85 | 
O=C/C=C/c1cccc(OCc2ccccc2)c1 | 94 | IC50 [2]: 7.5 µM; IC50 [3]: 50 µM
COc1ccc(/C=C/C=O)cc1O | 40 | 
O=C/C=C/c1cccc(O)c1 | 40 | IC50 [3]: 30 µM; IC50 [4]: 45 µM
CC(Oc1cccc(/C=C/C=O)c1)c1ccccc1 (stereo unspecified) | 77 | 
COc1ccc(/C=C/C=O)cc1OCc1ccc(Br)cc1 | 58 | 
Cc1ccc(COc2cccc(/C=C/C=O)c2)cc1 | 84 | 
COc1ccc2c(COc3cccc(/C=C/C=O)c3)cc(=O)oc2c1 | 53 | 
CC(Oc1ccccc1/C=C/C=O)c1ccccc1 (stereo unspecified) | 63 | 
O=C/C=C/c1ccccc1O [2-HYDROXYCINNAMALDEHYDE] | 50 | IC50 [2]: 35 µM; IC50 [3]: 130 µM
Cc1ccccc1COc1cccc(/C=C/C=O)c1 | 73 | IC50 [2]: 15 µM; IC50 [3]: 60 µM
O=C/C=C/c1ccccc1OCCc1ccccc1 | 72 | 
Cc1ccc(C(=O)Oc2ccccc2/C=C/C=O)cc1 | 50 | 
O=C/C=C/c1cccnc1 | 54 | 
O=C/C=C/c1cccc(OCc2ccc(Br)cc2)c1 | 88 | 
O=C/C=C/c1ccccc1OCc1ccccc1 | 85 | IC50 [2]: 11 µM; IC50 [3]: 50 µM
COc1ccccc1C(=O)Oc1ccccc1/C=C/C=O | 23 | 
O=C/C=C/c1cccc(OCCc2ccccc2)c1 | 80 | 
O=C/C=C/c1cccc(OCc2ccc3c(c2)C(=O)c2ccccc2C3=O)c1 | 34 | 
O=C/C=C/c1ccccc1Cl | 51 | 
Cc1ccccc1COc1ccccc1/C=C/C=O | 70 | IC50 [2]: 18 µM; IC50 [3]: 200 µM
